# SR-BI DiI-HDL act: SR-BI HDL lipid transfer activation; CHO ldlA[mSR-BI] cells, DiI-HDL uptake fluorescence, 3 h; 100 = double the neutral-control signal; activation, % at 12.5 µM; 320,000 compounds, 0.096% hits; AID 504775;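 active = mean replicate activation of at least 60% and every replicate at or above 60%; inconclusive = mean or all-replicate condition met, but not both; inactive = mean below 60% and not all replicates reaching 60%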;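 note: 0% = median plate neutral-control signal and 100% = twice that signal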
#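 System: LDL receptor-deficient CHO ldlA cells overexpressing murine SR-BI | Timing: 3 h uptake period with compound, 37 °C | Medium: HEPES-buffered (25 mM, pH 7.4) F12 plus 0.5% BSA | Dosing: Single-point compound dose | Signal: Bottom-read fluorescence, 550/595 nm | Read-out: Retained DiI signal reflecting DiI-HDL uptake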
# SR-BI HDL uptake: inhibitors of mouse SR-BI mediated HDL lipid uptake | ldlA[mSR-BI] CHO cells, DiI-HDL uptake fluorescence, 3 h | inhibition, % at 12.5 µM | 320,000 compounds, 0.96% hits | AID 488896;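 active = mean replicate inhibition of at least 70% and a set share of replicates each scoring 70 or more; inconclusive = meets just one of the two criteria; inactive = fails both criteria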;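 note: 0% = median of neutral control wells and 100% = median of positive control wells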
# Target sequence (Q61009 whole entry, looked up): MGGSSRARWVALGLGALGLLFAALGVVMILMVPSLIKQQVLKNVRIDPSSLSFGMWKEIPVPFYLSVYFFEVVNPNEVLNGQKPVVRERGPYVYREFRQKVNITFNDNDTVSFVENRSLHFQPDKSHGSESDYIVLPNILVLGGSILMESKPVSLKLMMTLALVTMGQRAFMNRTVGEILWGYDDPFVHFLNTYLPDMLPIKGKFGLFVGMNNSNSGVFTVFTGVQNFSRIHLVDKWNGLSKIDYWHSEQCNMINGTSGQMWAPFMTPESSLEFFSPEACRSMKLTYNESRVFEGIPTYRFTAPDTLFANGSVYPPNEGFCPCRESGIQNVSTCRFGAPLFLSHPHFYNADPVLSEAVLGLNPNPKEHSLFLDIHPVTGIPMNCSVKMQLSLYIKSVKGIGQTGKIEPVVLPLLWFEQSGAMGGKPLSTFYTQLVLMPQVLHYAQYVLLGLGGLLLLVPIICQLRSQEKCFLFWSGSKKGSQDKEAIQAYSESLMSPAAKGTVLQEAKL
# PKA-R1A activ: activators of PKA-R1A complex; P00514+P68181; PKA-R1A dissociation, Cy5-IP20 fluorescence polarization; scaled: DMSO 0%, 113 µM cGMP 100%; activation, % at 11.4 µM; 340,000 compounds, 0.083% hits; AID 504707;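 active = percent activation above the mean of all tested compounds plus 3 SD, cut at about 19% in these data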;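 note: higher means more PKAc released from R1A so a rise in polarization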
# PKA-R2B activ: activators of human PKA-R2B complex | 340,000 compounds, 0.079% hits | P22694+P31323 | activation, % at 11.4 µM | AID 504700 | PKA-R2B holoenzyme dissociation, Cy5-IP20 fluorescence polarization; R2B truncated from residue 108, S112A mutant; 0% DMSO only, 100% 113 µM cGMP;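 active = activation above a cutoff set at the mean over all compounds plus 3 SD, cut at about 18% in these data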;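 note: higher means more holoenzyme dissociation and a rise in polarization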
# CDK5 inh: CDK5/p35 (human) kinase inhibition | Recombinant CDK5/p35, ADP-Glo luminescence, 60 min | 330,000 compounds, 0.01% hits | Q00535+Q15078 | inhibition, % at 10 µM;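 active = highest replicate inhibition of at least 50% and at least 75% of replicates reaching 50%; inconclusive = only one of the two criteria met; inactive = both criteria failed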;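 note: plate controls were DMSO neutral control for no effect and GW8510 at 10 µM for full effect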
# dFosB activator: enhances mouse delta FosB homodimer DNA binding; P13346; purified delta FosB, TAMRA-CDK5 oligo fluorescence polarization; percent of positive-control signal above neutral wells; activation, % at 25 µM; 340,000 compounds, 0.99% hits; AID 493131;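 active = mean activation above about 17%, with every replicate also reaching it, limit read from the data, passing the limit was not always enough; inconclusive = only one of the two conditions met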
# * = called active by the depositor; ? = inconclusive; nt = no result shown. A selection: hits, their analogues and other compounds. The true share with any hit is near 2.1%.
SMILES,SR-BI DiI-HDL act,SR-BI HDL uptake,PKA-R1A activ,PKA-R2B activ,CDK5 inh,dFosB activator
Cc1ccc(C2CN(CCC(N)=O)C(=O)CO2)cc1 (stereo not drawn),1,-1,-10,-3,-1,2
Cc1ccc(-c2cc(C(=O)N/N=C/c3c[nH]c4ccccc34)n[nH]2)o1,-16,16,-17,-16,3,-3
Nc1nc(Nc2ccc(Cl)cc2)nc2ccccc12,10,-10,-9,6,6,9
CC(C)(C)c1ccc(OCCCC(=O)NNC(=O)c2ccccc2O)cc1,-120,120*,6,-19,1,-4
O=C(NNC(=O)c1ccc(NC(=O)C2CC2)cc1)c1ccc(F)cc1,5,-5,5,1,-1,-1
Cc1cc2ccccc2cc1CN1CCOCC1,9,-9,-1,4,1,2
Cc1ccc(N2CC(C(=O)OCC(=O)Nc3c(C)cccc3C)CC2=O)cc1 (stereo not drawn),nt,nt,12,6,nt,nt
CCn1c(NC(=O)c2cccc(Cn3cc(Cl)cn3)c2)nc2ccccc21,-93,93*,-10,-3,-1,-8
CS(=O)(=O)c1ccc(Cl)c(C(=O)Nc2ccc3nc(N4CCOCC4)sc3c2)c1,-24,24,-3,-4,0,-1
COC(=O)C1(C)COP(=O)(NC23CC4CC(CC(C4)C2)C3)OC1 (stereo not drawn),-3,3,0,-2,1,3
CCS(=O)(=O)N1Cc2ccccc2CC1C(=O)N(C)CC(=O)Nc1ccc(F)c(F)c1F (stereo not drawn),13,-13,9,-2,0,0
Nc1ccc(Cc2ccc(N)c(O)c2)cc1O,-14,14,2,1,-1,44*
COc1ccccc1NCCC(=O)OCC(=O)Nc1cc([N+](=O)[O-])ccc1F,2,-2,-6,-17,1,-9
COc1ccc(OCC(=O)Nc2ccc3oc(-c4ccncc4)nc3c2)cc1,16,-16,2,-10,-2,4
COc1ccc(-c2cc(C(=O)NCC3CCCO3)c3cc(C)ccc3n2)cc1 (stereo not drawn),-72,72*,-1,-14,5,-15
CC(C(=O)Nc1ccc2c(c1)OCCO2)N1Cc2ccccc2C1=O (stereo not drawn),13,-13,-9,-11,0,-4
C=CCOc1ccc(/C=C/C(=O)OCC(=O)N2CCN(S(=O)(=O)c3ccc(C)cc3C)CC2)cc1,-3,3,-4,10,-1,5
Cc1nn(CC(=O)N2CCCC2)c(=O)c2cc3cc(F)ccc3n12,3,-3,-14,-8,1,0
CCOc1[nH]n(-c2ccc(Cl)cc2)c(=O)c1C=Nc1ccc(Cl)cc1,-75,75*,-2,-1,-1,-3
COc1cc(OC)c2c(-c3ccccc3)cc(=O)oc2c1C(CCN1CCOCC1)c1ccc2c(c1)OCO2 (stereo not drawn),-6,6,1,3,1,4
COc1ccc(C(=O)N/N=C/c2cc(Br)ccc2O)cc1OC,-120,120*,1,-2,-6,?
COc1cc(OC)cc(C(=O)NNC(=O)c2cc3ccccc3cc2O)c1,-114,114*,-8,-9,1,11
C[C@@H]1CN([C@@H](C)CO)C(=O)c2cc(NC(=O)C3CC3)ccc2O[C@@H]1CN(C)Cc1ccc(Cl)c(Cl)c1,-42,42,10,1,-1,-18
O=C(Nc1ccc(-c2csc(Nc3ccc(Cl)cc3)n2)cc1)c1ccccc1,-93,93*,-1,10,-1,3
COc1cc(/C=C2\SC(N)=NC2=O)ccc1OCC(=O)Nc1ccc(C)cc1,7,-7,-1,13,-1,79*
SMILES,SR-BI DiI-HDL act,SR-BI HDL uptake,PKA-R1A activ,PKA-R2B activ,CDK5 inh,dFosB activator
O=C(COc1ccccc1)Nc1ccccc1N1CCN(c2ccc(F)cc2)CC1,-80,80*,0,-4,0,0
Cc1cccc2c1-c1sc(C(=O)Nc3cccc([N+](=O)[O-])c3C)cc1CO2,-73,73*,-6,0,2,3
COc1ccc(/C=N\NC(=O)c2ccc(-c3ccccc3)cc2)c(OC)c1OC,nt,75*,-10,2,0,3
O=C(N/N=C/c1cc([N+](=O)[O-])ccc1O)c1cccc2ccccc12,-129,129*,18,4,-2,13
COc1cc(/C=N/N=C(N)N)ccc1OCc1ccc(Cl)cc1,10,-10,4,-14,1,59*
Cc1nc(C(=O)Nc2ccc(Cl)cc2)sc1C1(C)CC(c2cccc([N+](=O)[O-])c2)=NO1 (stereo not drawn),-77,77*,14,-11,-3,0
Cc1cc(C)cc(NC(=O)CCn2c(=S)[nH]c3ccccc3c2=O)c1,-11,11,-9,-16,0,30*
Fc1ccc(C2Nc3cccc4cccc(c34)N2)cc1,-10,10,-3,-1,2,25*
O=C(COc1ccc(/C=N/NS(=O)(=O)c2ccccc2)cc1)Nc1cccc(Cl)c1,-75,75*,-7,-5,0,4
Cn1cccc1/C=N/NC(=O)c1cccc(OC(F)(F)C(F)F)c1,-43,43,0,4,0,-2
C=CCC[C@@H](Cc1ccc(F)cc1)C(=O)OC[C@@H](Cc1c[nH]c2ccccc12)NC(=O)[C@@H](CC=C)CC(=O)N[C@@H](CO)Cc1ccccc1,74*,-74,2,0,1,-11
S=c1nc(-c2ccccc2)[nH]c2ccccc12,12,-12,-2,11,1,-1
Cn1cccc1-c1cc(C(=O)N/N=C/c2cc(Br)ccc2O)[nH]n1,-105,105*,0,-7,-1,?
COc1ccc(OC)c(NC(=O)c2cc(-c3cc(Cl)ccc3O)n[nH]2)c1,-70,70,0,2,-1,?
Cc1ccc(-c2cc(-c3ccco3)c3c(N)c(C(=O)NN)oc3n2)cc1,-78,78*,0,-2,3,-19
COc1ccc(OC)c(NC(=O)C(=O)N/N=C/c2ccccc2[N+](=O)[O-])c1,-81,81*,4,-6,0,-8
CCCOc1ccc(-c2c(C(=O)N/N=C/c3ccc(C)o3)nnn2-c2nonc2N)cc1,-78,78*,-4,-5,0,?
